ChEMBL document CHEMBL1156121, “Synthesis and antioxidant properties of some novel 5H-dibenz[b,f]azepine derivatives in different in vitro model systems” (Eur J Med Chem, 2010)
The source made the active and inactive calls. The rule behind the calls is not given here.

Legend:
[1] = test system: Radical scavenging activity; experiment: Antioxidant activity assessed as DPPH radical scavenging activity; type: functional
Outline: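 Ethanolic compound solutions (10, 25, 50, 100, 200, 500) were mixed with 0.1 mM DPPH in ethanol (4 mL to 1 mL sample) and kept in the dark at room temperature for 20 min. A517 was compared with a compound-free blank, giving % inhibition = (A0−A1)/A0×100. IC50 was read from the plot of % scavenging against concentration.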

[2] = Antioxidant activity against lipid peroxidation at 50 uM by beta-carotene linoleate method; type: functional
Outline: (§1)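 β-Carotene/linoleic acid/Tween-40 emulsion, with chloroform removed, was mixed with compound in ethanol; BHA and ascorbic acid were run at the same concentrations as references. Absorbance was read at 470 nm at t=0 and then every 30 min to 180 min. Results are given as % antioxidant activity, mean ± SD, n = 3.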

[3] = Antioxidant activity against lipid peroxidation at 25 uM by beta-carotene linoleate method; type: functional; outline: as §1
[4] = Antioxidant activity assessed as reduction of […]/ferricyanide complex; type: functional
Outline: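 Oyaizu method. Compounds (50 and 100) were incubated in 0.2 M phosphate buffer pH 6.6 with 1% potassium ferricyanide at 50 °C for 20 min. After adding 10% TCA and centrifuging, the supernatant was diluted with water and mixed with 0.1% FeCl3, then A700 was read. Values are means of three independent samples.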

[5] = test system: Blood; experiment: Antioxidant activity against copper-induced low density lipoprotein oxidation in human blood assessed as malonoldehyde formation at 10 uM after 2 hrs by thiobarbituric acid method; type: functional
Outline: (§2)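 Human LDL isolated from fasting volunteers' plasma by ultracentrifugation, then dialysed against PBS pH 7.4 (0.1 mg LDL protein/mL). Compounds at 10 and 25 were incubated with LDL and 40 µL of 2 mM CuSO4 in 50 mM phosphate buffer pH 7.4 at 37 °C. Controls were run without compound and without copper. Aliquots taken at 2, 4 and 6 h were heated with TBA/TCA at 95 °C for 45 min. TBARS (MDA) was read at 532 nm.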

[6] = test system: Blood; experiment: Antioxidant activity against copper-induced low density lipoprotein oxidation in human blood assessed as malonoldehyde formation at 25 uM after 2 hrs by thiobarbituric acid method; type: functional; outline: as §2
[7] = test system: Blood; experiment: Antioxidant activity against copper-induced low density lipoprotein oxidation in human blood assessed as malonoldehyde formation at 10 uM after 6 hrs by thiobarbituric acid method; type: functional; outline: as §2
[8] = test system: Blood; experiment: Antioxidant activity against copper-induced low density lipoprotein oxidation in human blood assessed as malonoldehyde formation at 25 uM after 6 hrs by thiobarbituric acid method; type: functional; outline: as §2
[9] = test system: Blood; experiment: Antioxidant activity against copper-induced low density lipoprotein oxidation in human blood assessed as malonoldehyde formation by thiobarbituric acid method; type: functional, tissue-based; outline: as §2

SMILES | IC50 [1] [µM] | Activity [2] [%] | Activity [3] [%] | Activity [4] | Activity [5] [%] | Activity [6] [%] | Activity [7] [%] | Activity [8] [%] | Activity [9] | Activity [1]
O=C1O[C@H]([C@@H](O)CO)C(O)=C1O [ASCORBIC ACID] | 13.2 | – | – | – | – | – | – | – | – | –
COc1cc(NCCC(=O)N2c3ccccc3C=Cc3ccccc32)ccc1O | 13.9 | 91.3 | 91.5 | Dose-dependent effect | 56.13 | 70.41 | 72.93 | 89.61 | – | –
O=C(CCNc1ccc(O)c([N+](=O)[O-])c1)N1c2ccccc2C=Cc2ccccc21 | 14.8 | 90 | 88.4 | Dose-dependent effect | – | – | – | – | Active | –
COc1ccc(O)c(C(C)(C)C)c1.COc1ccc(O)cc1C(C)(C)C [BUTYLATED HYDROXYANISOLE] | 14.1 | – | – | – | – | – | – | – | – | –
O=C(CCCl)N1c2ccccc2C=Cc2ccccc21 | – | – | – | inactive | 5.34 | 7.43 | 8.87 | 12.43 | inactive | inactive
O=C(CCNc1ccc(O)cc1)N1c2ccccc2C=Cc2ccccc21 | 15.3 | 88.7 | 87.1 | Dose-dependent effect | – | – | – | – | Active | –
O=C(CCNc1cccc(O)c1)N1c2ccccc2C=Cc2ccccc21 | 17.4 | – | – | Dose-dependent effect | – | – | – | – | Active | –
O=C(CCNc1ccccc1O)N1c2ccccc2C=Cc2ccccc21 | 16.1 | – | – | Dose-dependent effect | – | – | – | – | Active | –
